From PMC3984478 (Cancer cell, 2012)

What was measured:
Assay type in all cases: cell-based, human
HLY-1 cells = experiment: Growth inhibition, ATP-based luminescent assay; details: 50 µM, 48 hr
Procedure, shortened: (§1)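 Cells received a single dose of test compound over a concentration range and proliferation was read at 48 hr by luminescent ATP quantification. Luminescence was converted to cell number using per-line standard curves built from trypan blue counts. Viability was normalised to controls and expressed as 1 − fractional viability, and GI25/GI50 were fitted. Experiments were run three times in triplicate.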

U2932 cells = experiment: Growth inhibition, ATP-based luminescent assay; details: 50 µM, 48 hr
Procedure, shortened: as §1

[1] = test system: GCB-DLBCL cell lines (OCI-Ly7 and OCI-Ly1); experiment: Growth inhibition, ATP-based luminescent assay; details: 50 µM, 48 hr
Procedure, shortened: as §1

OCI-Ly10 cells = experiment: Growth inhibition, ATP-based luminescent assay; details: 50 µM, 48 hr
Procedure, shortened: as §1

HBL-1 cells = experiment: Growth inhibition, ATP-based luminescent assay; details: 50 µM, 48 hr
Procedure, shortened: as §1

TMD8 cells = experiment: Growth inhibition, ATP-based luminescent assay; details: 50 µM, 48 hr
Procedure, shortened: as §1

[2] = test system: nuclear c-REL in HBL-1 cells; experiment: c-REL flow cytometry of whole cells or isolated nuclei; details: 200 nM MI-2 or 50 µM Z-VRPR-FMK, 24 hr
Procedure, shortened: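 HBL-1 cells were exposed for 24 hr to 200 nM test compound, to 50 µM Z-VRPR-FMK as positive control, or to vehicle. c-REL was then measured by flow cytometry in whole cells and in isolated nuclei.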

OCI-Ly3 cells = experiment: Growth inhibition, ATP-based luminescent assay; details: 50 µM, 48 hr
Procedure, shortened: as §1

## Z-VRPR-FMK [reference compound]
HLY-1 cells
  response of proliferation: relatively little response
U2932 cells
  response of proliferation: relatively little response
[1]
  response of proliferation: did not respond
OCI-Ly10 cells
  response of proliferation: inhibition of proliferation
HBL-1 cells
  response of proliferation: inhibition of proliferation
TMD8 cells
  response of proliferation: inhibition of proliferation
[2]
  nuclear c-REL (flow cytometry): reduced nuclear c-REL to a similar extent
OCI-Ly3 cells
  response of proliferation: inhibition of proliferation
